ChEMBL document CHEMBL3352666, “Human Toll-like receptor 8-selective agonistic activities in 1-alkyl-1H-benzimidazol-2-amines” (J Med Chem, 2014)
Activity calls are given as the source filed them.

Experiments:
Type in all cases: cell-based
[1] = biological target: Toll-like receptor 2 (Homo sapiens) (UniProt O60603); assay: Agonist activity at human TLR2 stably expressed in HEK293 cells co-expressing secreted alkaline phosphatase assessed as NF-kappaB induction by liquid handler-assisted reporter gene assay
Procedure, shortened: (§1)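 HEK293 reporter cells stably co-transfected with the respective human TLR or NOD receptor plus NF-κB/AP-1-driven secreted alkaline phosphatase, kept in selection medium. About 10^5 cells/ml were incubated with graded concentrations of test compound in 384-well format. Supernatant sAP was read colorimetrically at 620 nm with an alkaline phosphatase-specific chromogen in detection medium.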

[2] = biological target: Toll-like receptor 4 (Homo sapiens) (UniProt O00206); assay: Agonist activity at human TLR4 stably expressed in HEK293 cells co-expressing secreted alkaline phosphatase assessed as NF-kappaB induction by liquid handler-assisted reporter gene assay; procedure, shortened: as §1
[3] = biological target: Toll-like receptor 5 (Homo sapiens) (UniProt O60602); assay: Agonist activity at human TLR5 stably expressed in HEK293 cells co-expressing secreted alkaline phosphatase assessed as NF-kappaB induction by liquid handler-assisted reporter gene assay; procedure, shortened: as §1
[4] = biological target: T1, Toll-like receptor 7 (Homo sapiens) (UniProt Q9NYK1); assay: Agonist activity at human TLR7 stably expressed in HEK293 cells co-expressing secreted alkaline phosphatase assessed as NF-kappaB induction by liquid handler-assisted reporter gene assay; procedure, shortened: as §1
T1 sequence (whole entry): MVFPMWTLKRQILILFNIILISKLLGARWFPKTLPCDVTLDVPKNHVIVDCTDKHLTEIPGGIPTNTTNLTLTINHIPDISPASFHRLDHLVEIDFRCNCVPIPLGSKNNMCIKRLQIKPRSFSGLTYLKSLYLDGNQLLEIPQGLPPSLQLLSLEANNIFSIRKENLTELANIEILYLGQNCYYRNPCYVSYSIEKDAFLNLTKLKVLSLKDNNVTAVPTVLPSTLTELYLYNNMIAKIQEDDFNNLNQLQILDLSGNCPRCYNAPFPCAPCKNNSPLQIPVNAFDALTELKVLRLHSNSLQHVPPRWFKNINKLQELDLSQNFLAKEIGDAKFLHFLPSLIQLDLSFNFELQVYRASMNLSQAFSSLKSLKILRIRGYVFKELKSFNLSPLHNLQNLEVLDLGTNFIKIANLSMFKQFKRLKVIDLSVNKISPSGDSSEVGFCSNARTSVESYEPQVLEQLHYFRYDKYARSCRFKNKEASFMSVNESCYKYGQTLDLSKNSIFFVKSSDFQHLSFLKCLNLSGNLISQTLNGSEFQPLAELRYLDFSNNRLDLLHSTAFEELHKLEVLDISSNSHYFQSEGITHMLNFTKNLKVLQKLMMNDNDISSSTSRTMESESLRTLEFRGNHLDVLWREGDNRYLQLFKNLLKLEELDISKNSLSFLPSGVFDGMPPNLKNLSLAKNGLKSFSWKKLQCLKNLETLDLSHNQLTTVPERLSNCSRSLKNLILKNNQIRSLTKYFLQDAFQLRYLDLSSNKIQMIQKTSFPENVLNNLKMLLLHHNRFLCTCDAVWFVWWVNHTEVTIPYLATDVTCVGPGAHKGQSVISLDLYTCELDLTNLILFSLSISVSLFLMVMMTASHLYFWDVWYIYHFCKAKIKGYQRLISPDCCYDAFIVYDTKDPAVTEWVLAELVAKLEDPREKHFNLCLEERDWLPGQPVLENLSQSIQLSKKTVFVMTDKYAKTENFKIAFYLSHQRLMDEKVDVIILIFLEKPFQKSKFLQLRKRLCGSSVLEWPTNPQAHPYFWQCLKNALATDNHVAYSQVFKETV

[5] = biological target: T2, Toll-like receptor 9 (Homo sapiens) (UniProt Q9NR96); assay: Agonist activity at human TLR9 stably expressed in HEK293 cells co-expressing secreted alkaline phosphatase assessed as NF-kappaB induction by liquid handler-assisted reporter gene assay; procedure, shortened: as §1
T2 sequence (whole entry): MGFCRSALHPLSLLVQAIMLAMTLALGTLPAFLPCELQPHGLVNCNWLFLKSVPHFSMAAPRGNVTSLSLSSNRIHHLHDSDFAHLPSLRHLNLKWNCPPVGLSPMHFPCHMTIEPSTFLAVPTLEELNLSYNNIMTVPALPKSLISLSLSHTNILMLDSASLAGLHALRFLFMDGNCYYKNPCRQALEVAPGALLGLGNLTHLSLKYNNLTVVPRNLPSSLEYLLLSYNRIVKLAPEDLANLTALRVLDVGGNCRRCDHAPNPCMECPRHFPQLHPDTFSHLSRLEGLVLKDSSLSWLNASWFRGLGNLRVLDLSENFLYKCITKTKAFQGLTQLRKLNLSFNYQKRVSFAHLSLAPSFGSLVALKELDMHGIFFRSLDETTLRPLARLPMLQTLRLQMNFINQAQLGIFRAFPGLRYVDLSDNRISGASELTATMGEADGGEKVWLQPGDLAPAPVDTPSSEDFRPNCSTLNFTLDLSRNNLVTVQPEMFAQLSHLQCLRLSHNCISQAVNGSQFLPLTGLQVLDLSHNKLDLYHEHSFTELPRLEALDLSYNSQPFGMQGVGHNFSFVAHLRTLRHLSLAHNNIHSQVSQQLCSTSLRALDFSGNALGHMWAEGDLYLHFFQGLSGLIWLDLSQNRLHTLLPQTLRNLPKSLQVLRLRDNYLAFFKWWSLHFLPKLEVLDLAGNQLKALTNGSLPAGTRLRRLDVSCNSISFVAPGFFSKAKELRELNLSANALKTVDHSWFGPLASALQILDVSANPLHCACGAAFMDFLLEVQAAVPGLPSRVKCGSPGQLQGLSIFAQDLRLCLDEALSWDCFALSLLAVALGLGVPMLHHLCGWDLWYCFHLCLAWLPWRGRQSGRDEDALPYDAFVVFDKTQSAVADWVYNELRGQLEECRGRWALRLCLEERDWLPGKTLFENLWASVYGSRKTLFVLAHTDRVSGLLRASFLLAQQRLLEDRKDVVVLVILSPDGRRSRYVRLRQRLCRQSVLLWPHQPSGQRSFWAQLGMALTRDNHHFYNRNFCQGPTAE

[6] = biological target: Nucleotide-binding oligomerization domain-containing protein 2 (Homo sapiens, UniProt Q9HC29); assay: Agonist activity at human NOD2 stably expressed in HEK293 cells co-expressing secreted alkaline phosphatase assessed as NF-kappaB induction by liquid handler-assisted reporter gene assay; procedure, shortened: as §1

Measured: Activity

Toll-like receptor 4 (Homo sapiens), sequence (O00206 whole entry): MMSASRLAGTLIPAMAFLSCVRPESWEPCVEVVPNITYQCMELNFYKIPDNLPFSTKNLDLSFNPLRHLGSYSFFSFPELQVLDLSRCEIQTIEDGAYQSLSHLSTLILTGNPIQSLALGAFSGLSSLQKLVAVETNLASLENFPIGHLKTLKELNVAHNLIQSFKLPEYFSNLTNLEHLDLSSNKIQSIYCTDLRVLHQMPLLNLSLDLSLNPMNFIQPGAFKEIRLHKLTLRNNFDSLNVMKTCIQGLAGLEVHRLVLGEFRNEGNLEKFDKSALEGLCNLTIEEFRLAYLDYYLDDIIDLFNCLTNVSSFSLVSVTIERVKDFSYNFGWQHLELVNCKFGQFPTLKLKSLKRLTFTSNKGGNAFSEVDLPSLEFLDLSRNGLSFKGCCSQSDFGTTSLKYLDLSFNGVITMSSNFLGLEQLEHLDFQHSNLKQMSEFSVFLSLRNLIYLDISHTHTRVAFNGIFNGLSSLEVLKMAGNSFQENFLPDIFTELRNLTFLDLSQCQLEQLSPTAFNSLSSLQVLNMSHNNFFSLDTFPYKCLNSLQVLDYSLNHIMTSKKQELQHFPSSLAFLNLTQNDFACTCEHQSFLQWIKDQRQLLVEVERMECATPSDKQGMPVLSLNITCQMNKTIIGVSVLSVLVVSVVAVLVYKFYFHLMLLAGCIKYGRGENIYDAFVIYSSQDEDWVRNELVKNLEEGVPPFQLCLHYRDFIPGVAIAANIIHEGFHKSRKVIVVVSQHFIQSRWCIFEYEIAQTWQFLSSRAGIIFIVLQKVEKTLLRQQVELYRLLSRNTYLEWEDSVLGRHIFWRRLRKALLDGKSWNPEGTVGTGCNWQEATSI
Toll-like receptor 5 (Homo sapiens), sequence (O60602 whole entry): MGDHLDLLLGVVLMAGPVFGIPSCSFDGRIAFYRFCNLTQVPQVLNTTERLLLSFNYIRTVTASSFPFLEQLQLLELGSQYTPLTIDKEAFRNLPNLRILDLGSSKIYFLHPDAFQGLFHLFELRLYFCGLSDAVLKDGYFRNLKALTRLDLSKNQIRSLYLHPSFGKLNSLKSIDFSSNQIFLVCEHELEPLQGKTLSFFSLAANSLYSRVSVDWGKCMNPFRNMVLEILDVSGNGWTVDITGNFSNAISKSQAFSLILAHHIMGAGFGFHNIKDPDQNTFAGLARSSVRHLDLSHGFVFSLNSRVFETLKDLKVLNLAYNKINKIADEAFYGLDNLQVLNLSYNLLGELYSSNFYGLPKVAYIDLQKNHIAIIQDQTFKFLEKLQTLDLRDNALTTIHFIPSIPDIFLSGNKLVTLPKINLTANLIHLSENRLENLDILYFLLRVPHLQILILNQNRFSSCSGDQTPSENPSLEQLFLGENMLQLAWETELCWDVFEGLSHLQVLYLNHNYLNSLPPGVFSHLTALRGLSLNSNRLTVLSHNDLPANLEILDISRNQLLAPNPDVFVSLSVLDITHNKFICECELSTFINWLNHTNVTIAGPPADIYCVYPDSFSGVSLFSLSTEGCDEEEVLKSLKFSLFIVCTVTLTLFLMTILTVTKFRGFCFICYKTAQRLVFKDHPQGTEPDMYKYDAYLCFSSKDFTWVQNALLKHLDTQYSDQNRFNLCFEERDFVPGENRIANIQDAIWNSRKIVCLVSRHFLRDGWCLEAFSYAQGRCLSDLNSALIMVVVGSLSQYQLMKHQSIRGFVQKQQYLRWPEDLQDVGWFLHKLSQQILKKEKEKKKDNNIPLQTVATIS
Toll-like receptor 2 (Homo sapiens), sequence (O60603 whole entry): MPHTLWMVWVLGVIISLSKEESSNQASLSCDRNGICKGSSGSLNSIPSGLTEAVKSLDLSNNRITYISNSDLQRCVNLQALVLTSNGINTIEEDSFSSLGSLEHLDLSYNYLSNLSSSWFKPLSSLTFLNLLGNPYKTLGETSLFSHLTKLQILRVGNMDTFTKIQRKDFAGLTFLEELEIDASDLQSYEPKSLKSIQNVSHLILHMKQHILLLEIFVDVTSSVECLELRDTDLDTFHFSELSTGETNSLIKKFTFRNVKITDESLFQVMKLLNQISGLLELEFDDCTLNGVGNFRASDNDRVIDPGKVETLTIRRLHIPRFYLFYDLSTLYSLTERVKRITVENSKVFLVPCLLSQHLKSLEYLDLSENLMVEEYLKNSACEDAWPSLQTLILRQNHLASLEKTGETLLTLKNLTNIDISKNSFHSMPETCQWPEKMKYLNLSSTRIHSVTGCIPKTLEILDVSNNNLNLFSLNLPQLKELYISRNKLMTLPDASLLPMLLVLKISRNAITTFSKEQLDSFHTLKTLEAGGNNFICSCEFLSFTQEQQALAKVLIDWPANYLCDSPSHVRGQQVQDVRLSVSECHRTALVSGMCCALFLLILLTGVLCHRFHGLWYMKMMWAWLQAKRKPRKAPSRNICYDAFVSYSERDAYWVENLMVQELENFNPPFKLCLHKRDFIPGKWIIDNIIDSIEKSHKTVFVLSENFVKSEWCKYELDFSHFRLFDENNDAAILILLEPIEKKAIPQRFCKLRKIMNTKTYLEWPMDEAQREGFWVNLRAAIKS
Nucleotide-binding oligomerization domain-containing protein 2, sequence (Q9HC29 whole entry, the tested form may be a part): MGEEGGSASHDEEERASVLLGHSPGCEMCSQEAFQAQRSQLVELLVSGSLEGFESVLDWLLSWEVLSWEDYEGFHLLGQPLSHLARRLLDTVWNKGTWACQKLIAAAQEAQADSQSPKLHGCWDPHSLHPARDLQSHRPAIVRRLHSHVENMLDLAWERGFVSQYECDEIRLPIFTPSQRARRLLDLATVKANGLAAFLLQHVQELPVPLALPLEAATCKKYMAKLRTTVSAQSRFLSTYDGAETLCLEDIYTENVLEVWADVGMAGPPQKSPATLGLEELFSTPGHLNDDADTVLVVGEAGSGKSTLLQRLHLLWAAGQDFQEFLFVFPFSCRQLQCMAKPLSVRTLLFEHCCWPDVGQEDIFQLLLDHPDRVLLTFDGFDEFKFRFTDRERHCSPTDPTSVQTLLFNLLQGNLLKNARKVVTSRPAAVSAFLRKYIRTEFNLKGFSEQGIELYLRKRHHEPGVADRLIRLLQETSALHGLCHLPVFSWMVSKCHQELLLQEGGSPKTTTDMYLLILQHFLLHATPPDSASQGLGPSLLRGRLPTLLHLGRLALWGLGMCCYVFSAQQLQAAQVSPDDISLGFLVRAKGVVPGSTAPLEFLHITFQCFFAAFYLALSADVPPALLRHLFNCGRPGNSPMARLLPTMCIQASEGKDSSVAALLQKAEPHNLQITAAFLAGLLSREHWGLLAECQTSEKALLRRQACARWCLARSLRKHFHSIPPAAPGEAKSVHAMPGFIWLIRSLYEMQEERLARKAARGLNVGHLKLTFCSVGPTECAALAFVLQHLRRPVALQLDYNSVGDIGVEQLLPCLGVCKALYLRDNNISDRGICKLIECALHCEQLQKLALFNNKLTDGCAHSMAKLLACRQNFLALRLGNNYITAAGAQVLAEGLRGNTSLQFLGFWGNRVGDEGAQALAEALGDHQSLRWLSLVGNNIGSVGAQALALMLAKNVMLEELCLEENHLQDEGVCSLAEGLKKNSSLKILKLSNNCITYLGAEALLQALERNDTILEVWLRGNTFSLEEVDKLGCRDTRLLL

NCc1cccc(Cn2c(N)nc3ccccc32)c1
inactive: [1] | [2] | [3] | [4] | [5] | [6]

CCCCCn1c(NC(C)=O)nc2ccccc21
inactive: [1] | [2] | [3] | [4] | [5] | [6]

CCCCCn1c(N)nc2cccnc21
inactive: [1] | [2] | [3] | [4] | [5] | [6]

CCCCCn1c(N)nc2cnccc21
inactive: [1] | [2] | [3] | [4] | [5] | [6]

CCCCCn1c(N)nc2cc3ccccc3cc21
inactive: [1] | [2] | [3] | [4] | [5] | [6]

CCCCC1C(N)=Nc2ccccc21.Cl (centres undefined)
inactive: [1] | [2] | [3] | [4] | [5] | [6]

CCCCCn1c(N)nc2c(C(F)(F)F)cccc21
inactive: [1] | [2] | [3] | [4] | [5] | [6]

CCCCCn1c(N)nc2ncccc21
inactive: [1] | [2] | [3] | [4] | [5] | [6]

CCCCOC(=O)n1c(N)nc2ccccc21
inactive: [1] | [2] | [3] | [4] | [5] | [6]

CCCCCn1c(N)nc2ccc3ccccc3c21
inactive: [1] | [2] | [3] | [4] | [5] | [6]

Nc1nc2ccccc2n1Cc1ccccc1
inactive: [1] | [2] | [3] | [4] | [5] | [6]

CCCCCn1c(N)nc2c(OCc3ccccc3)cccc21
inactive: [1] | [2] | [3] | [4] | [5] | [6]

CCCCCn1c(N)nc2c(Br)cccc21
inactive: [1] | [2] | [3] | [4] | [5] | [6]

CCCCC1(O)C(N)=Nc2ccccc21 (centres undefined)
inactive: [1] | [2] | [3] | [4] | [5] | [6]

CCCCCn1c(N)nc2c([N+](=O)[O-])cccc21
inactive: [1] | [2] | [3] | [4] | [5] | [6]

CCCCCn1c(N)nc2c(F)cccc21
inactive: [1] | [2] | [3] | [4] | [5] | [6]

CCCCCn1c(N)nc2c(Cc3ccccc3)cccc21
inactive: [1] | [2] | [3] | [4] | [5] | [6]

CCCCCn1c(N)nc2c(Cl)cccc21
inactive: [1] | [2] | [3] | [4] | [5] | [6]

CCCCCn1c(N)nc2c(C)cccc21
inactive: [1] | [2] | [3] | [4] | [5] | [6]
